Usually IC50 stands for the midpoint of a concentration-inhibition curve. Read a low IC50 as greater potency in that assay. In general, inhibition refers to the relative decrease from the control value, in per cent. Read a low inhibition as a response near the control.

Our source for the IC50, inhibition and TGD values is ChEMBL document CHEMBL1147572, “Synthesis, SAR, and antitumor properties of diamino-C,N-diarylpyrimidine positional isomers: inhibitors of lysophosphatidic acid acyltransferase-beta” (Bioorg Med Chem Lett, 2004).

Molecules are shown by their SMILES.

One assay relates to DU-145. As to the kind of experiment: In vitro inhibitory activity against DU 145 cell line proliferation. The assay is classed as functional, cell-based. The conditions noted are these: Homo sapiens. In a few lines: (§1)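 Cell proliferation measured with a CyQuant fluorescent DNA-dye kit, following the method of an earlier report.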
For a further assay, the system named is K562. As to the kind of experiment: In vitro inhibitory activity against K-562 cell line proliferation. The assay is classed as functional, cell-based. The settings on record: Homo sapiens. The method in brief:
as §1

Assay [1] addresses T1, 1-acyl-sn-glycerol-3-phosphate acyltransferase beta (Homo sapiens, UniProt O15120).
T1 sequence (O15120 whole entry): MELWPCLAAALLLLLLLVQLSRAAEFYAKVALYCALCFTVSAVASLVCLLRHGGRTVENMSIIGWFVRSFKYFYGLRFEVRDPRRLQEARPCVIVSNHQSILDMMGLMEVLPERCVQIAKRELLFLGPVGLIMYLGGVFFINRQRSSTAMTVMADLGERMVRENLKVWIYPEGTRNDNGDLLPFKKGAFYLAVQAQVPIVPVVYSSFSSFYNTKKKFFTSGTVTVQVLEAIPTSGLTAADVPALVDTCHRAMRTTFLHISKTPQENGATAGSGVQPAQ
As to the kind of experiment: Inhibitory activity against Lysophosphatidic acid acyltransferase-beta expressed in Sf9 insect cell membranes. The method in brief:
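LPAAT-β overexpressed in Sf9 insect cell membranes. Enzyme activity read colorimetrically with DTNB (5,5'-dithiobis(2-nitrobenzoic acid)).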

For assay [2], the target named is T2, 1-acyl-sn-glycerol-3-phosphate acyltransferase alpha (Homo sapiens) (UniProt Q99943).
T2 sequence (whole entry): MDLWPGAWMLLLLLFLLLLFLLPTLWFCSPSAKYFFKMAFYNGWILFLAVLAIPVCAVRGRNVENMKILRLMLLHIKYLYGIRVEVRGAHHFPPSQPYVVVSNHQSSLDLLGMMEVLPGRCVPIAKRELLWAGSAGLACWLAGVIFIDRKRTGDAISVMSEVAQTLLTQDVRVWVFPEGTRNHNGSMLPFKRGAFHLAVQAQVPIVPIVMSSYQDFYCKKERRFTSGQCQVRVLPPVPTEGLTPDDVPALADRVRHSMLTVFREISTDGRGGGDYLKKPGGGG
The experiment in a line: Inhibitory activity against lysophosphatidic acid acyltransferase-alpha at 40 uM concentration. The method in brief: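 LPAAT-α overexpressed in Sf9 insect cell membranes in the same way. Activity read colorimetrically with DTNB. Inhibition recorded at 40 μM.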

Assay [3] concerns Lewis lung carcinoma cell line. As to the kind of experiment: In vitro inhibitory activity against murine Lewis lung tumor LL2 cell line. The assay is classed as functional, cell-based. The conditions noted are these: Mus musculus.
The test system of another assay is Mus musculus. The experiment in a line: Tumor growth delay against Lewis lung tumor LL2 cell line at 100 mg/kg q1d*4 intravenously in mice. The conditions noted are these: route intravenous.

As for `CCOc1ccc(Br)cc1-c1cc(Nc2ccc(/C(C)=N\OC)cc2)nc(N)n1`, the concentration for half-maximal inhibition (IC50) with DU-145 was above 1000 nM; in the assay on K562, above 1000 nM; in assay [1], 970 nM.

Take `Nc1nc(Nc2ccc(Cl)cc2)cc(-c2cc(Cl)ccc2Cl)n1`: the results for the 50% inhibitory concentration (IC50) with DU-145 and in the assay on K562 were 190 nM and below 100 nM, respectively.

As to `CCOc1ccc(Cl)cc1-c1cc(Nc2ccc(CCO)cc2)nc(N)n1`, the 50% inhibitory concentration (IC50) in the assay with DU-145 is 70 nM; in the assay on K562 it was below 50 nM.

As to `COc1ccc(Cl)cc1-c1nc(N)cc(Nc2ccc(Cl)cc2)n1`, the IC50 in the assay with DU-145 amounted to 5000 nM; in the assay on K562, 750 nM; in assay [1], 7000 nM.

As for `COc1ccc(Cl)cc1-c1cc(Nc2ccc(Cl)cc2)nc(N)n1`, the values for the IC50 in the assay on DU-145 and in the assay on K562 were 500 nM and 150 nM, respectively.

Turning to `Cc1ccc(Br)cc1-c1cc(Nc2ccc(Cl)cc2)nc(N)n1`, the values for the IC50 in the assay on DU-145 and in the assay on K562 were 100 nM and 70 nM, respectively.

Take `COc1ccc(Cl)cc1-c1cc(Nc2ccc3c[nH]nc3c2)nc(N)n1`: the IC50 in the assay on DU-145 is 1000 nM; with K562, 250 nM.

`CCOc1ccc(Br)cc1-c1cc(Nc2ccc(Cl)cc2)nc(N)n1`: the figures for the IC50 (with DU-145; in the assay on K562; in assay [1]) were 80 nM, 50 nM and 16 nM, respectively. This compound displayed an inhibition in assay [2] of 50%.

Take `COc1ccc(Cl)cc1-c1cc(N)nc(Nc2ccc(Cl)cc2)n1`: the 50% inhibitory concentration (IC50) in the assay on DU-145 was above 10000 nM; in the assay on K562 it was 3000 nM; in assay [1], 7000 nM.

`CCOc1ccc(Br)cc1-c1cc(Nc2ccc(CC(=O)O)cc2)nc(N)n1`: the IC50 in the assay with DU-145 is above 1000 nM; in the assay on K562, above 1000 nM; in assay [1], 210 nM.

With `Cc1ccc(F)cc1-c1cc(Nc2ccc(Cl)cc2)nc(N)n1`, the IC50 with DU-145 is above 1000 nM; with K562, 250 nM; in assay [1], 150 nM.

For `CCOc1ccc(Cl)cc1-c1cc(Nc2ccc3c[nH]nc3c2)nc(N)n1`, the IC50 is 200 nM in the assay on DU-145 and below 100 nM with K562.

The compound `CCOc1ccc(Br)cc1-c1cc(Nc2ccc(C(=N)N)cc2)nc(N)n1` gave an IC50 in assay [1] above 5000 nM.

Take `COc1ccc(Cl)cc1-c1cc(N)nc(Nc2ccc(Br)cc2)n1`: the IC50 in the assay with DU-145 was above 10000 nM; with K562, 3000 nM; in assay [1], 2300 nM.

Take `CCOc1ccc(Cl)cc1-c1cc(Nc2ccc(CCCO)cc2)nc(N)n1`: the concentration for half-maximal inhibition (IC50) in the assay with DU-145 and with K562 was above 1000 nM in each case.

On to `CCOc1ccc(Cl)cc1-c1cc(Nc2ccc(CC(=O)O)cc2)nc(N)n1`, for which the IC50 is above 1000 nM with DU-145, above 1000 nM in the assay on K562 and 580 nM in assay [1].

Take `COc1ccc(Cl)cc1-c1nc(N)cc(Nc2ccc3c[nH]nc3c2)n1`: the concentration for half-maximal inhibition (IC50) with DU-145 was above 10000 nM; in the assay with K562, 5500 nM.

In the case of `CCOc1ccc(Cl)cc1-c1cc(Nc2cccc([N+](=O)[O-])c2)nc(N)n1`, the concentration for half-maximal inhibition (IC50) with DU-145 is above 1000 nM; in the assay on K562 it was 450 nM; in assay [1], 640 nM.

For `CCOc1ccc(Br)cc1-c1cc(Nc2ccc(C(N)=O)cc2)nc(N)n1`, in assay [1], the IC50 worked out at 750 nM. This lies in the sub-micromolar range.

`CCOc1ccc(Br)cc1-c1cc(Nc2ccc(C(C)=O)cc2)nc(N)n1`: the IC50 in the assay with DU-145 was 90 nM; with K562, 50 nM.

As to `CCOc1ccc(Br)cc1-c1cc(Nc2ccccc2)nc(N)n1`, the IC50 is above 1000 nM with DU-145, 260 nM with K562 and 120 nM in assay [1].

`Cc1ccc(O)cc1-c1cc(Nc2ccc(Cl)cc2)nc(N)n1` displayed a half-maximal inhibitory concentration (IC50) in assay [1] of 8300 nM.

For the compound `Nc1nc(Nc2ccc(Cl)cc2)cc(-c2cc(Br)ccc2O)n1`, the 50% inhibitory concentration (IC50) with DU-145 and with K562 was above 1000 nM throughout.

With `CCOc1ccc(Br)cc1-c1cc(Nc2ccc(/C(C)=N\O)cc2)nc(N)n1`, the IC50 was below 50 nM in the assay with DU-145, below 50 nM in the assay with K562 and 84 nM in assay [1].

Take `Cc1ccc(Cl)cc1-c1cc(Nc2ccc(Cl)cc2)nc(N)n1`: the results for the IC50 (in the assay on DU-145; in the assay on K562; in assay [1]) were 120 nM, 60 nM and 22 nM, respectively.

Take `CCOc1ccc(Br)cc1-c1cc(Nc2ccc(B(O)O)cc2)nc(N)n1`: the half-maximal inhibitory concentration (IC50) in the assay with DU-145 stood at 500 nM; with K562, 200 nM; in assay [1], 91 nM.

In the case of `CCOc1ccc(Br)cc1-c1cc(Nc2ccc(CC(=O)NO)cc2)nc(N)n1`, the results for the IC50 (in the assay on DU-145; in the assay with K562; in assay [1]) were above 1000 nM, above 1000 nM and 400 nM, respectively.

`CCOc1ccc(Cl)cc1-c1cc(Nc2ccc(CO)cc2)nc(N)n1`: the figures for the 50% inhibitory concentration (IC50) in the assay on DU-145 and in the assay with K562 were 40 nM and below 12 nM, respectively.

For the compound `CCOc1ccc(Br)cc1-c1cc(Nc2ccc(C#N)cc2)nc(N)n1`, the figures for the IC50 (with DU-145; in the assay on K562; in assay [1]) were 400 nM, 70 nM and 17 nM, respectively.

With `Cc1ccc(Cl)cc1-c1cc(Nc2ccc(Br)cc2)nc(N)n1`, the IC50 is 130 nM in the assay on DU-145 and 60 nM in the assay with K562.

With `CCOc1ccc(Br)cc1-c1cc(Nc2cccc(C#N)c2)nc(N)n1`, the results for the 50% inhibitory concentration (IC50) (in the assay on DU-145; with K562; in assay [1]) were above 1000 nM, 350 nM and 720 nM, respectively.

In the case of `CCOc1ccc(Br)cc1-c1cc(Nc2ccc(C(=O)O)cc2)nc(N)n1`, inhibition in assay [1] was half-maximal at 2700 nM (IC50).

Consider `CCOc1ccc(Br)cc1-c1cc(Nc2ccc(C(=O)NO)cc2)nc(N)n1`, for which the IC50 in the assay on DU-145 is above 1000 nM; in the assay on K562, 700 nM.

Turning to `COc1ccc(Cl)cc1-c1cc(N)nc(Nc2ccc3c[nH]nc3c2)n1`, the half-maximal inhibitory concentration (IC50) in the assay with DU-145 and with K562 was above 10000 nM throughout.

Take `CCOc1ccc(Cl)cc1-c1cc(Nc2ccc(Cl)cc2)nc(N)n1`: the IC50 is 70 nM in the assay with DU-145 and below 12 nM in the assay with K562.

In the case of `Nc1nc(Nc2ccc(Cl)cc2)cc(-c2cc(Cl)ccc2O)n1`, the IC50 in assay [1] was 10000 nM.

Regarding `COc1ccc(Cl)cc1-c1cc(Nc2ccc(Br)cc2)nc(N)n1`, the half-inhibitory concentration (IC50) is 250 nM in the assay on DU-145, 150 nM in the assay on K562 and 28 nM in assay [1].

As to `Cc1ccc(Cl)cc1-c1cc(Nc2ccc(C(F)(F)F)cc2)nc(N)n1`, the 50% inhibitory concentration (IC50) came to 230 nM with DU-145, 140 nM with K562, 160 nM in assay [3] and 140 nM in assay [1]. In the assay with Mus musculus, the TGD came out at 6 days.

As to `Cc1ccc(Cl)cc1-c1cc(Nc2cccc(Br)c2)nc(N)n1`, the IC50 is 400 nM in the assay on DU-145, 200 nM in the assay with K562 and 610 nM in assay [1].

As for `Cc1ccc(Br)cc1-c1cc(Nc2ccc(Br)cc2)nc(N)n1`, the IC50 in the assay with DU-145 came to 110 nM; in the assay on K562, 70 nM.

Turning to `CCOc1ccc(Cl)cc1-c1cc(Nc2ccc([N+](=O)[O-])cc2)nc(N)n1`, the IC50 with DU-145 turned out to be 350 nM; in the assay with K562, 180 nM.

With `COc1ccc(Cl)cc1-c1nc(N)cc(Nc2ccc(Br)cc2)n1`, the IC50 in the assay on DU-145 amounted to 800 nM; in the assay with K562, 150 nM.
